Results as given in ChEMBL document CHEMBL4152204, “Discovery of N-hydroxy-3-alkoxybenzamides as direct acid sphingomyelinase inhibitors using a ligand-based pharmacophore model” (Eur J Med Chem, 2018).
Calls of active or inactive are those of the source. The calls are words filed in the database; no cut-off is given here.

Experiments:
[1] = target: T1, Sphingomyelin phosphodiesterase (Mus musculus) (UniProt Q04519); assay: Inhibition of acid sphingomyelinase in mouse NIH/3T3 cells assessed as ceramide levels at 20 uM after 20 hrs by LC-MS/MS analysis relative to control; type: cell-based
T1 sequence (whole entry): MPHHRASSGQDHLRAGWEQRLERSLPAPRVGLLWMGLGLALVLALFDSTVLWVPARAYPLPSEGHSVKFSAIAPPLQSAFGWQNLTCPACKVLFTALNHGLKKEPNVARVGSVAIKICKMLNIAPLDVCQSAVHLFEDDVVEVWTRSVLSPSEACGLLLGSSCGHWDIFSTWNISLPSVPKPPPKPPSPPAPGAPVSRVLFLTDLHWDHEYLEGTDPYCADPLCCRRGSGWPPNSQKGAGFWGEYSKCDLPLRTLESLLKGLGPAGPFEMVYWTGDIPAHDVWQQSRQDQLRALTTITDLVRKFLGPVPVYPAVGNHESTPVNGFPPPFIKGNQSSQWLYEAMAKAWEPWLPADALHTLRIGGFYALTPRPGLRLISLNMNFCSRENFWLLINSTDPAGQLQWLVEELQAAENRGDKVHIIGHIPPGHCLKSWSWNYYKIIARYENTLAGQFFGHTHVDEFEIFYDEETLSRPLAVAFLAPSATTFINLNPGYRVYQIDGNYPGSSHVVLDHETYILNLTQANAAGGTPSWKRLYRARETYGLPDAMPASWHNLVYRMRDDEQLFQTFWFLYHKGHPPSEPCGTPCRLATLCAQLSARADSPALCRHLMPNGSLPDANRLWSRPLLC
Summary of the method: (§1)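 NIH3T3 cells in DMEM with 10% FBS, 37 °C, 5% CO₂; at 90% confluence given fresh medium plus inhibitor (5, 10, 20 µM) for 20 h; total ceramides and sphingomyelin quantified by LC-MS-MS versus untreated control; mean ± SD of three independent experiments, Student's t-test.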

NIH3T3 = assay: Inhibition of LPS-induced IL-6 production in mouse NIH/3T3 cells preincubated for 20 hrs followed by LPS-stimulation and measured after 6 hrs by ELISA; type: functional, cell-based
Summary of the method: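 NIH3T3 cells (DMEM, 10% FBS) seeded at 2*10⁵ per well overnight, inhibitor 20 h, then LPS to 50 ng/mL for a further 6 h; IL-6 or IL-8 measured by ELISA; compared with LPS-only and control groups.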

[2] = target: T2, Sphingomyelin phosphodiesterase (Homo sapiens) (UniProt P17405); assay: Competitive inhibition of acid sphingomyelinase in human HuH7 cell lysate using varying levels of NBD-sphingomyelin as substrate at 0.5 to 5 uM after 30 mins by Lineweaver-Burk analysis; conditions: in the assay text read “after 10 mins” for “after 30 mins”
T2 sequence (whole entry): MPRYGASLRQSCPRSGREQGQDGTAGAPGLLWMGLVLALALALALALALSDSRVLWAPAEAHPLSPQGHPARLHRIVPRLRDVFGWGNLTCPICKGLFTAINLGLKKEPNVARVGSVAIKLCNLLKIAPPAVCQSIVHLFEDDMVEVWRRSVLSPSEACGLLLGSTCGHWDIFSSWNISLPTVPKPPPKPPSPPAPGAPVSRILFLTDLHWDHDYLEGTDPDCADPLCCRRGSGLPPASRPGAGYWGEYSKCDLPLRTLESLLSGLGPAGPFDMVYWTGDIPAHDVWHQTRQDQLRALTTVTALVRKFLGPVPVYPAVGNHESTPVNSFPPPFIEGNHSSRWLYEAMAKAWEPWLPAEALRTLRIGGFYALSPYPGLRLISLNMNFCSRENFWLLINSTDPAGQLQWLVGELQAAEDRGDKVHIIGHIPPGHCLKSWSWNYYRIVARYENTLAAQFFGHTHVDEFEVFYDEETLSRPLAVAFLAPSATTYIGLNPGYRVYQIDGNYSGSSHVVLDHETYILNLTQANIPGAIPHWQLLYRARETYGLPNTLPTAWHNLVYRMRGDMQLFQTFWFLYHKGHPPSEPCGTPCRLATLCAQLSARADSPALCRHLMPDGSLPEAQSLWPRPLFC
Summary of the method: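 Kinetics using the lysate ASM protocol, NBD-SM at 1.35, 1.89, 2.70, 4.54 and 13.5 µM per inhibitor level (0.5, 1.0, 5 µM); reaction stopped after 10 min; NBD-ceramide quantified by HPLC against a standard curve; Lineweaver-Burk plots by linear regression; triplicate.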

[3] = target: T1, Sphingomyelin phosphodiesterase (Mus musculus); assay: Inhibition of acid sphingomyelinase in mouse NIH/3T3 cells assessed as increase in […] level at 10 uM after 20 hrs by LC-MS/MS analysis relative to control; type: cell-based; parameters: scale not given: the % may be the effect or the level left; summary of the method: as §1

Structure (SMILES): CCCCCCCCCCOc1cc(C(=O)NO)ccc1OC
- inhibition [1]: 42.6%
- inhibition (NIH3T3): Dose-dependent effect
- inhibition [2]: Active
- Activity [3]: 36.4%
